The text below walks through data of paper PMC10159923 (Lab on a chip, 2023).

One test concerns the target T1, PAR1 (Homo sapiens, UniProt P25116).
T1 sequence (P25116 22-425): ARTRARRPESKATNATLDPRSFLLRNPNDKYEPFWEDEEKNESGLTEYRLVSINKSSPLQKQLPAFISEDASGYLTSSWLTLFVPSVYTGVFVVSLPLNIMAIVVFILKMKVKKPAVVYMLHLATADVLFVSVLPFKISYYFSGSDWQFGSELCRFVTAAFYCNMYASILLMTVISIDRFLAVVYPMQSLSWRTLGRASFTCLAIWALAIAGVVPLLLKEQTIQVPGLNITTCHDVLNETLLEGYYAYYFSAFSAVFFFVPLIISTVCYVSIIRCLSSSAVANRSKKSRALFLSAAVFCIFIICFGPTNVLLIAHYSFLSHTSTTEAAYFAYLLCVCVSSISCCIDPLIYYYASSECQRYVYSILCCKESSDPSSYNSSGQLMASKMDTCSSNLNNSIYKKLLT
Nature of the test: MEIRS cellular response of A431 cells to PAR1 activating peptide. Format: cell-based. An outline of the steps:
(§1)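 A431 cells (ATCC, passage <15) were seeded at ~500,000/mL in DMEM + 10% FBS on fibronectin-coated (10 μg/mL) metasurface wells and incubated overnight. Medium was then swapped to L15 + 1% antibiotic-antimycotic. One baseline spectrum preceded manual addition of peptide in L15. FTIR reflectance was taken at room temperature, every 4 min per well, for 1 h. Spectra were differenced from t = 0, and first-PC signals were extracted from the protein, plasmonic and lipid windows (mean ± standard error, n = 4).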

The subject of the next test is PAR1/PAR2. Nature of the test: MEIRS cellular response of A431 cells to PAR peptides / control peptide. It is filed as cell-based, human. An outline of the steps:
as §1

The next test concerns A431 cells. Nature of the test: Phase contrast imaging of cell spreading on coated metasurfaces. Format: cell-based, human. The conditions noted are these: Fig. S2.
The subject of test [1] is cells (cell type not given). The conditions noted are these: among others, including collagen and PDL; cited from earlier work.

SFLLR-NH2: the “course of cellular signal after maximal point” value on PAR1 (MEIRS PC1 signal) is “decreased right after the maximal point was reached”. The “duration of gradual decrease in cellular signal back to baseline level” value at PAR1 (MEIRS PC1 signal, after peak) was “about 30 min”. For the same substance, on PAR1 (MEIRS PC1 signal, Δt = 4 min, n = 4), the “time of cellular signal peak after peptide addition” value was 8 to 12 min. Besides, at PAR1 (as soon as the peptides were added), the “initial change in cellular signal on addition of peptide” value is reported as “rapid increase in the cellular signal”. The “peak amplitude of cellular signal (SFLLR vs SLIGKV)” value with PAR1/PAR2 (100 μM) was “similar”.
Consider VKGILS-NH2, for which the “cellular response to control peptide” value in the test with PAR1/PAR2 (MEIRS PC1 signal, n = 4) is given as “very little response from the cells”.
Take fibronectin: in the test on A431 cells, the “cell spreading, phase contrast morphology” value is “cells spread well”. The “best coating material by electric impedance” value in test [1] is reported as “often the best coating material”.
